# Measured values reported in the array DNA melting data of Ke et al. (doi:10.1101/2024.01.08.574731).
# Legend:
# [1] = folding enthalpy; higher = less favourable; fluorescence melt of hairpins on a sequencing array, two-state fit; details: sodium 0.088 M
# In short: (§1)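 In 50 mM Na-HEPES pH 8.0 containing 25 mM NaCl, hairpins from the library on a sequenced MiSeq flow cell were imaged for Cy3 fluorescence at 2.5 °C steps up to 60 °C, with Cy3 and quencher oligos annealed. After normalisation to pre-quench Cy3 and to control constructs, two-state fits with bootstrapping gave melting temperature and folding enthalpy. Four replicates were combined by inverse-variance weighting, and fitted temperatures were shifted up by 9.35 °C to match UV melts.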
# [2] = melting temperature; fluorescence melt of hairpins on a sequencing array, two-state fit, raised by 9.35 °C to match UV melts; details: sodium 0.088 M
# In short: as §1
sequence,measurement,setting,value
GTTCGCGAAAGCGTAAC ((((((....))).))),folding enthalpy,[1],-13.8 kcal/mol
same,Tm,[2],48 °C
GATCCCGGAGGGGATC ((((((....)))))),folding enthalpy,[1],-19.4 kcal/mol
same,Tm,[2],65.8 °C
GTCTCCGAAAGGATTGAC ((((((....)))..))),folding enthalpy,[1],-20 kcal/mol
same,Tm,[2],35.5 °C
GTTCGGCCGAAAGGCAAC (((..(((....)))))),folding enthalpy,[1],-6.89 kcal/mol
same,Tm,[2],31.3 °C
GATCATCGCAATGATC ((((((....)))))),folding enthalpy,[1],-39.1 kcal/mol
same,Tm,[2],48.3 °C
GTGGTGCGAAAGCACAC (((.(((....)))))),folding enthalpy,[1],-11.5 kcal/mol
same,Tm,[2],53.8 °C
GTCATCCGAAAGGAGGAC (((.(((....))).))),folding enthalpy,[1],-36.3 kcal/mol
same,Tm,[2],58.6 °C
GTCACCGAAAGGTGCGAC ((((((....)))..))),folding enthalpy,[1],-13 kcal/mol
same,Tm,[2],58.5 °C
GGGATAGGAAACTGTCCC ((((.((....)).)))),folding enthalpy,[1],-35.9 kcal/mol
same,Tm,[2],49.4 °C
GCGTCTCGAAAGAGCGC (((.(((....)))))),folding enthalpy,[1],-31 kcal/mol
same,Tm,[2],66.8 °C
GATCGGTCTTCCGATC ((((((....)))))),folding enthalpy,[1],-37.2 kcal/mol
same,Tm,[2],58.9 °C
GATCATATAATGATC ((((((...)))))),folding enthalpy,[1],-31.6 kcal/mol
same,Tm,[2],49 °C
GGTAGTGGAAACGTTACC ((((..(....)..)))),folding enthalpy,[1],-17.1 kcal/mol
same,Tm,[2],34.5 °C
GTCTGTTCGAAAGAAGAC (((..(((....)))))),folding enthalpy,[1],-23 kcal/mol
same,Tm,[2],26.4 °C
GGAGTTGGAAACAACTCC (((((((....))))))),folding enthalpy,[1],-45.3 kcal/mol
same,Tm,[2],65.9 °C
GATCCCGAAAGGGGAATC ((((((....)))..))),folding enthalpy,[1],-12.3 kcal/mol
same,Tm,[2],36.1 °C
GTCTTGACGAAAGTCGAC (((..(((....)))))),folding enthalpy,[1],-11 kcal/mol
same,Tm,[2],35.5 °C
GCGTACGAAAGTATACGC ((((((....)))..))),folding enthalpy,[1],-34 kcal/mol
same,Tm,[2],51.4 °C
GACTGACGAAAGTCGTC (((.(((....)))))),folding enthalpy,[1],-14.2 kcal/mol
same,Tm,[2],52.6 °C
GATGGAGGAAACTCCACC (.(((((....))))).),folding enthalpy,[1],-16.3 kcal/mol
same,Tm,[2],34.1 °C
GATCCGGGCCGGATC ((((((...)))))),folding enthalpy,[1],-46.2 kcal/mol
same,Tm,[2],60.3 °C
GGCCCCGGAAACAGGGCC (((((.(....).))))),folding enthalpy,[1],-43.7 kcal/mol
same,Tm,[2],58.2 °C
CGCTACGGAAACGTTGCG (((.(((....))).))),folding enthalpy,[1],-38.7 kcal/mol
same,Tm,[2],56.3 °C
GTGCATTCGAAAGAACAC (((..(((....)))))),folding enthalpy,[1],-7.63 kcal/mol
same,Tm,[2],23.8 °C
GCGAGCCCGAAAGGGCGC (((..(((....)))))),folding enthalpy,[1],-7.38 kcal/mol
same,Tm,[2],55.8 °C
GAGTGCCGAAAGGCCTC (((.(((....)))))),folding enthalpy,[1],-17.7 kcal/mol
same,Tm,[2],56.8 °C
GATCAGGGCTCTGATC ((((((....)))))),folding enthalpy,[1],-38.8 kcal/mol
same,Tm,[2],55.1 °C
GACCTCGGAAACGAGATC ((.((((....)))).)),folding enthalpy,[1],-20.3 kcal/mol
same,Tm,[2],40.5 °C
GGCAATGGAAACGTTGTC (.(((.(....).))).),folding enthalpy,[1],-25.9 kcal/mol
same,Tm,[2],35.8 °C
GTAGACCGAAAGGTGTAC (((.(((....))).))),folding enthalpy,[1],-36.3 kcal/mol
same,Tm,[2],50.8 °C
GGCTGCGAAAGCATGCC ((((((....))).))),folding enthalpy,[1],-21.6 kcal/mol
same,Tm,[2],66.7 °C
GTAGGTGGAAACACCCAC ((.((((....)))).)),folding enthalpy,[1],-13.1 kcal/mol
same,Tm,[2],34.7 °C
GTGCGAGGAAACCCACAC (((.(.(....).).))),folding enthalpy,[1],-10.4 kcal/mol
same,Tm,[2],24.6 °C
CGCTACGGAAACGTGCG (((.(((....)))))),folding enthalpy,[1],-33.2 kcal/mol
same,Tm,[2],53.3 °C
GATCGGTTAGCCGATC ((((((....)))))),folding enthalpy,[1],-46.4 kcal/mol
same,Tm,[2],58.6 °C
GACGTCCCGAAAGGGGTC (((..(((....)))))),folding enthalpy,[1],-10.9 kcal/mol
same,Tm,[2],39.9 °C
GATCGTGTTGACGATC ((((((....)))))),folding enthalpy,[1],-29.3 kcal/mol
same,Tm,[2],57.4 °C
GATGAAGAAATTCATC ((((((....)))))),folding enthalpy,[1],-24.9 kcal/mol
same,Tm,[2],43.3 °C
GATCGGTGAACCGATC ((((((....)))))),folding enthalpy,[1],-43.4 kcal/mol
same,Tm,[2],61 °C
ACGTAGAAATACGT (((((....))))),folding enthalpy,[1],-19.9 kcal/mol
same,Tm,[2],37.9 °C
GGTTTCGAAAGAACCACC ((((((....)))..))),folding enthalpy,[1],-17.1 kcal/mol
same,Tm,[2],34.4 °C
GCCTCCGAAAGGAAGGGC ((((((....)))..))),folding enthalpy,[1],-22.3 kcal/mol
same,Tm,[2],50.2 °C
GCATCCCCGAAAGGGTGC (((..(((....)))))),folding enthalpy,[1],-17.5 kcal/mol
same,Tm,[2],53.5 °C
GGGGTAACGAAAGTTCCC (((..(((....)))))),folding enthalpy,[1],-23.8 kcal/mol
same,Tm,[2],49.9 °C
GGGTAACGAAAGTTGCCC (((.(((....))).))),folding enthalpy,[1],-49.4 kcal/mol
same,Tm,[2],59.6 °C
GCAGATGGAAACGTCTGC (((((.(....).))))),folding enthalpy,[1],-45.2 kcal/mol
same,Tm,[2],53.2 °C
GTGTGCGAAAGCAGACAC ((((((....)))..))),folding enthalpy,[1],-19.1 kcal/mol
same,Tm,[2],53.2 °C
GCGCCCGAAAGGGTCCGC ((((((....)))..))),folding enthalpy,[1],-14.8 kcal/mol
same,Tm,[2],56.2 °C
CGCTAGAAATAGCG (((((....))))),folding enthalpy,[1],-24.9 kcal/mol
same,Tm,[2],51.8 °C
GATCCGTCTTCGGATC ((((((....)))))),folding enthalpy,[1],-40 kcal/mol
same,Tm,[2],59.4 °C
GGACACGGAAACGTATCC (((.(((....))).))),folding enthalpy,[1],-27.4 kcal/mol
same,Tm,[2],40.9 °C
GCTTGCGCGAAAGCGAGC (((..(((....)))))),folding enthalpy,[1],-13.3 kcal/mol
same,Tm,[2],56.2 °C
GCCGTGGGAAACTGCGGC ((((..(....)..)))),folding enthalpy,[1],-28.5 kcal/mol
same,Tm,[2],53.9 °C
GAGCGGGGAAACCTGCTC ((((.((....)).)))),folding enthalpy,[1],-30.6 kcal/mol
same,Tm,[2],57.3 °C
GACATCGGAAACAATGTC (((((.(....).))))),folding enthalpy,[1],-33 kcal/mol
same,Tm,[2],34.1 °C
GGCGGCGAAAGCCTAGCC ((((((....)))..))),folding enthalpy,[1],-21.3 kcal/mol
same,Tm,[2],60.8 °C
GAAACAGGAAACCGTTTC (((((.(....).))))),folding enthalpy,[1],-24.3 kcal/mol
same,Tm,[2],35.8 °C
GGCAACGAAAGTTCAGCC ((((((....)))..))),folding enthalpy,[1],-24.4 kcal/mol
same,Tm,[2],41.1 °C
GATCGATCCTTCGATC ((((((....)))))),folding enthalpy,[1],-45.3 kcal/mol
same,Tm,[2],55.5 °C
GGCCTCGAAAGAGTGGCC ((((((....)))..))),folding enthalpy,[1],-36.6 kcal/mol
same,Tm,[2],54.4 °C
GCTCTCCCGAAAGGGAGC (((..(((....)))))),folding enthalpy,[1],-7.28 kcal/mol
same,Tm,[2],33 °C
GATCGGCCGCCGATC ((((((...)))))),folding enthalpy,[1],-36.6 kcal/mol
same,Tm,[2],55.7 °C
GTACGCGAAAGCGTCTAC ((((((....)))..))),folding enthalpy,[1],-7.82 kcal/mol
same,Tm,[2],39.9 °C
GATCGGAAACCCGATC ((((((....)))))),folding enthalpy,[1],-34.6 kcal/mol
same,Tm,[2],53.9 °C
GCTAACGGAAACGTTAAC (.(((((....))))).),folding enthalpy,[1],-16.1 kcal/mol
same,Tm,[2],34.8 °C
GTCATCGAAAGATATGAC ((((((....)))..))),folding enthalpy,[1],-20 kcal/mol
same,Tm,[2],34.6 °C
GAGGCAGGAAACTGCCCC (.(((((....))))).),folding enthalpy,[1],-9.1 kcal/mol
same,Tm,[2],44.2 °C
GCGCTTGGAAACAAGTGC ((.((((....)))).)),folding enthalpy,[1],-50.5 kcal/mol
same,Tm,[2],56.9 °C
GAGAGCGAAAGCTTACTC ((((((....)))..))),folding enthalpy,[1],-12.3 kcal/mol
same,Tm,[2],30.6 °C
GGCGATCGAAAGATGGCC (((.(((....))).))),folding enthalpy,[1],-47.6 kcal/mol
same,Tm,[2],57.6 °C
GATCGTCAAACGATC ((((((...)))))),folding enthalpy,[1],-31.7 kcal/mol
same,Tm,[2],52.1 °C
GATTAACCGAAAGGTATC (((..(((....)))))),folding enthalpy,[1],-12.7 kcal/mol
same,Tm,[2],27.6 °C
GGAATTGGAAACAATTCC (((((((....))))))),folding enthalpy,[1],-45.1 kcal/mol
same,Tm,[2],56.3 °C
GACAGGGGAAACCCTATC ((.((((....)))).)),folding enthalpy,[1],-12.8 kcal/mol
same,Tm,[2],28 °C
GGAATGCCGAAAGGCTCC (((..(((....)))))),folding enthalpy,[1],-10.2 kcal/mol
same,Tm,[2],34.5 °C
GCTCTCGGAAACGGGAGC ((((.((....)).)))),folding enthalpy,[1],-41.3 kcal/mol
same,Tm,[2],57.4 °C
GACCGGGGAAACCCGGCC (.(((((....))))).),folding enthalpy,[1],-11.2 kcal/mol
same,Tm,[2],50.4 °C
GCTATCGGAAACGATAAC (.(((((....))))).),folding enthalpy,[1],-17.4 kcal/mol
same,Tm,[2],34.5 °C
GGACCGTCGAAAGACTCC (((..(((....)))))),folding enthalpy,[1],-12.9 kcal/mol
same,Tm,[2],30.7 °C
GATCGTGGCTACGATC ((((((....)))))),folding enthalpy,[1],-39.3 kcal/mol
same,Tm,[2],59 °C
GGTGGAGGAAACTTCACC ((((.((....)).)))),folding enthalpy,[1],-33.4 kcal/mol
same,Tm,[2],50.1 °C
GATTGCGGAAACGCAATC (((((((....))))))),folding enthalpy,[1],-37.8 kcal/mol
same,Tm,[2],67.9 °C
GCGGAAGGAAACTCCCGC ((((.((....)).)))),folding enthalpy,[1],-36.2 kcal/mol
same,Tm,[2],50 °C
GCTTGCGAAAGCACCAGC ((((((....)))..))),folding enthalpy,[1],-8.92 kcal/mol
same,Tm,[2],34.8 °C
GCATGGCGAAAGCCTGGC ((..(((....)))..)),folding enthalpy,[1],-18.4 kcal/mol
same,Tm,[2],53.4 °C
GCCTCCACGAAAGTGGGC (((..(((....)))))),folding enthalpy,[1],-7.76 kcal/mol
same,Tm,[2],46.9 °C
GAGTTTGGAAACAAATTC ((.((((....)))).)),folding enthalpy,[1],-28.7 kcal/mol
same,Tm,[2],35.8 °C
GTAAACGAAAGTTTAC ((((((....)))))),folding enthalpy,[1],-35.2 kcal/mol
same,Tm,[2],56 °C
GCTGCTCGAAAGAGTAGC (((.(((....))).))),folding enthalpy,[1],-38.9 kcal/mol
same,Tm,[2],62.1 °C
GGTCTGGGAAACTGGACC ((((..(....)..)))),folding enthalpy,[1],-31.1 kcal/mol
same,Tm,[2],45.1 °C
GTAGCCGAAAGGCTATAC ((((((....)))..))),folding enthalpy,[1],-10.2 kcal/mol
same,Tm,[2],47.1 °C
GATCCTTTTCAGGATC ((((((....)))))),folding enthalpy,[1],-32.6 kcal/mol
same,Tm,[2],52.6 °C
